Measured values reported in ChEMBL document CHEMBL3352696, “Selective immunoproteasome inhibitors with non-peptide scaffolds identified from structure-based virtual screening” (Bioorg Med Chem Lett, 2014).
Residues, ends and D or L forms follow the SMILES beside them. *: point of attachment. Fmoc = O=C(OCC1c2ccccc2-c2ccccc21)*

What was measured:
Homo sapiens [1] = species: Homo sapiens; test: Inhibition of chymotrypsin-like activity of human 20S immunoproteasome using Suc-LLVY-AMC as substrate at 5 uM after 90 mins by fluorescence assay
In short: (§1)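 Purified human 20S immunoproteasome or constitutive proteasome, 2-fold diluted in 20 mM Tris/Cl pH 8.0, 0.5 mM EDTA, 0.035% SDS, at 50 ng/well. The enzyme was preincubated with compound (5 µM, from DMSO) for 90 min at room temperature. Then 100 µM Suc-LLVY-AMC was added and AMC fluorescence (Ex 360/Em 460) was read for 90 min. […] Run in triplicate.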

Proteasome = test: Inhibition of chymotrypsin-like activity of constitutive proteasome (unknown origin) using Suc-LLVY-AMC as substrate at 5 uM after 90 mins by fluorescence assay; format: subcellular; conditions: Homo sapiens; in short: as §1
[2] = Inhibition of chymotrypsin-like activity of human 20S immunoproteasome using Suc-LLVY-AMC as substrate after 90 mins by fluorescence assay
Homo sapiens [3] = species: Homo sapiens; test: Inhibition of chymotrypsin-like activity of human 20S immunoproteasome using Suc-LLVY-AMC as substrate at 1 uM after 90 mins by fluorescence assay

SMILES: O=C(C[C@@H]1CCN(CC2CC2)C[C@@H]1[C@H]1CC(c2ccccc2Cl)=NO1)NCCc1ccccn1
- inhibition (Homo sapiens [1]): 13%
- inhibition (Proteasome): 14%

SMILES: CCC[C@H]1C[C@H](C(=O)N[C@@H]([C@@H]2O[C@H](SC)[C@@H](O)[C@@H](O)[C@@H]2O)[C@@H](C)O)N(C)C1
- IC50 [2]: 22 µM
- inhibition (Homo sapiens [1]): 36%
- inhibition (Proteasome): 2%

SMILES: O=C1CN(/N=C/c2ccc(-c3ccc(Cl)cc3)o2)C(=O)N1CCCCN1CCN(C[C@@H](O)c2ccccc2)CC1
- inhibition (Homo sapiens [1]): 25%
- inhibition (Proteasome): 16%

SMILES: CC[C@H](C)[C@H](NC(=O)[C@H]([C@@H](C)CC)N(C)C(C)=O)C(=O)N[C@H](C(=O)N[C@@H](CC(C)C)C(=O)[C@@]1(C)CO1)[C@@H](C)O
- inhibition (Homo sapiens [3]): 100%

SMILES: Cc1ccc(CSC[C@@H](NC(=O)c2cc(-c3ccccc3)nc3ccccc23)C(=O)NCCCN2CCCC2=O)cc1
- IC50 [2]: 4.9 µM
- inhibition (Homo sapiens [1]): 62%
- inhibition (Proteasome): 15%

SMILES: NC(=O)CC[C@H](NC(=O)[C@H](Cc1cnc[nH]1)NC(=O)OCC1c2ccccc2-c2ccccc21)C(=O)N1CCC[C@H]1C(=O)O (Fmoc-His-Gln-Pro-OH)
- inhibition (Homo sapiens [1]): 35%
- inhibition (Proteasome): 24%

SMILES: Cc1cccc(Nc2ccccc2C(=O)N[C@H](CC[S@+](C)[O-])C(=O)N[C@H](C)c2ccc(F)cc2)c1C
- inhibition (Homo sapiens [1]): 31%
- inhibition (Proteasome): 33%

SMILES: CCCCc1ccc2nc(-c3ccc(OC)cc3)cc(C(=O)NC[C@@H](C)C(=O)N3CCC[C@@H]3CO)c2c1
- inhibition (Homo sapiens [1]): 21%
- inhibition (Proteasome): 2%

SMILES: CC[C@@H](NC(=O)[C@@H](CC(C)C)NC(=O)OCc1ccccc1)C(=O)C(=O)NCCCN1CCOCC1
- inhibition (Homo sapiens [1]): 14%
- inhibition (Proteasome): 6%

SMILES: Cc1ccc(-c2cc(C(=O)NC[C@@H]3CCCO3)c3cc(CNS(=O)(=O)c4cccc(Cl)c4)ccc3n2)o1
- IC50 [2]: 1.7 µM
- inhibition (Homo sapiens [1]): 85%
- inhibition (Proteasome): 20%
